From PubChem BioAssay AID652286 (Sanford-Burnham Center for Chemical Genomics, 2013)
“And” between values parts separate entries of the source, which are not always exact repeats. Identical values can stand only once. The source made the active and inactive calls.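 Rule for the calls: active = compounds halving thioesterase enzyme activity at 20 µM or lower; inactive = the rest.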

The molecules below were run against Fatty acid synthase (Homo sapiens) (UniProt P49327) (assay: FAS thioesterase domain inhibitors, SAR follow-up, biochemical, kinetic fluorescence, OMFH substrate, round 2, powder samples (AID 652286)). Details: recombinant FAS-TE, OMFH fluorogenic substrate.
Sequence of Fatty acid synthase (Homo sapiens) (P49327 whole entry, looked up, the tested form may be a part): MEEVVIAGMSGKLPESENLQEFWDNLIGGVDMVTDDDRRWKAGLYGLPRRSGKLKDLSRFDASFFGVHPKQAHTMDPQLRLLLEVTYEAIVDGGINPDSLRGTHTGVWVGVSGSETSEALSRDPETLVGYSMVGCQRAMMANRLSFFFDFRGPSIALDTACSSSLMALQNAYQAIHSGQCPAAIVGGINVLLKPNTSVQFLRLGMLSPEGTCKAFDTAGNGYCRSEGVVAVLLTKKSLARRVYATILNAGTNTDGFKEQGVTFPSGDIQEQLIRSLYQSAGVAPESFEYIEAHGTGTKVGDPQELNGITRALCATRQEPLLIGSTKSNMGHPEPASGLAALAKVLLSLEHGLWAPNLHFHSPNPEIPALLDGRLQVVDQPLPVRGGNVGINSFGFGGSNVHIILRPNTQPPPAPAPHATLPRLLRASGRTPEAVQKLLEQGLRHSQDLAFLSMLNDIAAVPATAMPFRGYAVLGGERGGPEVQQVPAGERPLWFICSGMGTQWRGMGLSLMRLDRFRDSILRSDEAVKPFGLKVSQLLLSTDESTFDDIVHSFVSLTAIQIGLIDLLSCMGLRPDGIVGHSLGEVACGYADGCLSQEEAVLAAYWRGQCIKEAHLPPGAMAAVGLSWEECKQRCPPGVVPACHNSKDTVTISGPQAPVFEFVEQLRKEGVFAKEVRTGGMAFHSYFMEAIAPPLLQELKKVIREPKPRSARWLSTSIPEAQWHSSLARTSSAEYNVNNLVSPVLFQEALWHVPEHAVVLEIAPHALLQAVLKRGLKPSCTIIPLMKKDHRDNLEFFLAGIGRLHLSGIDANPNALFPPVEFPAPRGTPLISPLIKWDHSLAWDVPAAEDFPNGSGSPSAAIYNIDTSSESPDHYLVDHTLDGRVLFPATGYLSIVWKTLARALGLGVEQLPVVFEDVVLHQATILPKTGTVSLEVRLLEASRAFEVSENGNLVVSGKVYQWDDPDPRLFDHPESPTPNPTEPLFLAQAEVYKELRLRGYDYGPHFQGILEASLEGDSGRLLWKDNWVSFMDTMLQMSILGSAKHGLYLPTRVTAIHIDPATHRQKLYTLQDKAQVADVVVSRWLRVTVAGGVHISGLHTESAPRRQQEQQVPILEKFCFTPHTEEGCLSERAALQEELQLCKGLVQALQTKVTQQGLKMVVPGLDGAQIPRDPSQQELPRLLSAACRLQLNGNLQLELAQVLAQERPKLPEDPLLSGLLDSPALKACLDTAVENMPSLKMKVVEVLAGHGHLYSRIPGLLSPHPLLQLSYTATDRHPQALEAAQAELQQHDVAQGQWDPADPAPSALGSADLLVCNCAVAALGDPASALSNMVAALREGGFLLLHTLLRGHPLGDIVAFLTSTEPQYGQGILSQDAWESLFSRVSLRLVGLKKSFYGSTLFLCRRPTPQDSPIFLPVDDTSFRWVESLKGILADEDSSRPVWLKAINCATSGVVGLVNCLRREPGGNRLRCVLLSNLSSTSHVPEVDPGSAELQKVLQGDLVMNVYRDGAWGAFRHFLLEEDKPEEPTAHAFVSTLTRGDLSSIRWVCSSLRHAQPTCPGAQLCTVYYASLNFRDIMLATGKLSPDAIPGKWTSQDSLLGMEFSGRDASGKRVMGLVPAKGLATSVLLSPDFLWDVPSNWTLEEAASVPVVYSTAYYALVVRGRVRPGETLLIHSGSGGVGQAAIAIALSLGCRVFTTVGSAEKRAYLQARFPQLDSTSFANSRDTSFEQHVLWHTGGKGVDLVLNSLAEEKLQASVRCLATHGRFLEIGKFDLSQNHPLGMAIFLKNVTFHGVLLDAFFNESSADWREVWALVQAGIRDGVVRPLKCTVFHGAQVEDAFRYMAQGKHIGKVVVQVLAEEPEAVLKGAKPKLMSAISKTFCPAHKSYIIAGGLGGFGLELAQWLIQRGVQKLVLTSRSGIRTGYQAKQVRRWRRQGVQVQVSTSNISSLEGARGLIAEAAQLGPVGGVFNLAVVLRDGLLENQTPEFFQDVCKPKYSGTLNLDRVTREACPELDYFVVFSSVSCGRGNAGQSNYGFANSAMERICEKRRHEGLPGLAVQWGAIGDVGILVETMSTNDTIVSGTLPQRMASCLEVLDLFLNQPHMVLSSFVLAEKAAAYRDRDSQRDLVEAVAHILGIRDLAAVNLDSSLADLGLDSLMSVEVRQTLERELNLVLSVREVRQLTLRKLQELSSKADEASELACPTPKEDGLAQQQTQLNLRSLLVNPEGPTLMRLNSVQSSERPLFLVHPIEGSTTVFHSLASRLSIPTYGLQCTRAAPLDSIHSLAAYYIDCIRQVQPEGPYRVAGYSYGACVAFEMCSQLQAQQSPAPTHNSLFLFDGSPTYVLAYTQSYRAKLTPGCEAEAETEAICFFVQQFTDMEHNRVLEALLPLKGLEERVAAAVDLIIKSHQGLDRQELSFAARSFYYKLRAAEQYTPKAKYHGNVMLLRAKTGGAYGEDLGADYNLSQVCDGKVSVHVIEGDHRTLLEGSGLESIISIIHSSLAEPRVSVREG
Outline: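 Test system: FAS thioesterase domain enzyme | Medium: Tris-HCl pH 7.5 buffer with NaCl, sarcosine, TCEP, Brij35 | Also added: OMFH fluorogenic substrate (2x stock 60 µM) | Dosing: Dose-response series, 5.5% DMSO final in well | Times: 10-min read interval, room temperature | Signal: Fluorescence at 480/540 nm, kinetic mode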

| SMILES | IC50 |
| --- | --- |
| Cn1c(SCC(=O)Nc2ncc(C(F)(F)F)cc2Cl)nnc1-c1ccc(Cl)cc1 | 682 nM |
| CCC(CC)C(=O)Nc1nc(-c2ccc(S(=O)(=O)N(CC)CC)cc2)cs1 | 343 nM |
| CCCCC(=O)Nc1nc(-c2ccc(S(=O)(=O)N3CCCCC3C)cc2)cs1 (stereo not drawn) | 358 nM |
| CCC(CC)C(=O)Nc1nc(-c2ccc(S(=O)(=O)N3CCC(C)CC3)cc2)cs1 | 1820 nM |
| CCCCCC(=O)Nc1nc(-c2ccc(S(=O)(=O)N(CC)CC)cc2)cs1 | 190 nM |
| CCC(C)C(=O)Nc1nc(-c2ccc(S(=O)(=O)N3CCCCC3C)cc2)cs1 (stereo not drawn) | 278 nM |
| CCCCCCC(=O)Nc1nc(-c2ccc(S(=O)(=O)N(CC)CC)cc2)cs1 | 1400 nM |
| CCC(C)C(=O)Nc1nc(-c2ccc(S(=O)(=O)N3CCCC3)cc2)cs1 (stereo not drawn) | 141 nM |
| CN(Cc1ccc(C(C)(C)C)cc1)C(=O)Cc1ccc(S(=O)(=O)N2CCOCC2)s1 | 365 nM |
| CC(C)CC(=O)Nc1nc(-c2ccc(S(=O)(=O)N3CCCC3)cc2)cs1 | 1640 nM |
| CCC(C)C(=O)Nc1nc(-c2ccc(S(=O)(=O)N(CC)CC)cc2)cs1 (stereo not drawn) | 1060 nM and 152 nM |
| CCCCC(=O)Nc1nc(-c2ccc(S(=O)(=O)N3CCOCC3)cc2)cs1 | 201 nM |
| CCCCCCCCCCC[C@H](C[C@@H]1OC(=O)[C@H]1CCCCCC)OC(=O)[C@@H](NC=O)C(C)C | 122 nM |
| CCC(CC)C(=O)Nc1nc(-c2ccc(S(=O)(=O)N3CCCC3)cc2)cs1 | 254 nM |
| CC1CCN(S(=O)(=O)c2ccc(-c3csc(NC(=O)C(C)C)n3)cc2)CC1 | 489 nM |

Other lines, results leading:

| IC50 | SMILES |
| --- | --- |
| 5850 nM | CCCCCCC(=O)Nc1nc(-c2ccc(S(=O)(=O)N3CCC(C)CC3)cc2)cs1 |
| 874 nM | CCCCCCC(=O)Nc1nc(-c2ccc(S(=O)(=O)N3CCCC3)cc2)cs1 |
| 4430 nM | CCCCCCC(=O)Nc1nc(-c2ccc(S(=O)(=O)N3CCCCC3C)cc2)cs1 (stereo not drawn) |
| 552 nM | CCCCCC(=O)Nc1nc(-c2ccc(S(=O)(=O)N3CCCCC3C)cc2)cs1 (stereo not drawn) |
| inactive | CC(C)CC(=O)Nc1nc(-c2ccc(S(=O)(=O)N3CCC(C)CC3)cc2)cs1 |
| 405 nM | CCC(C)C(=O)Nc1nc(-c2ccc(S(=O)(=O)N3CCC(C)CC3)cc2)cs1 (stereo not drawn) |
| 137 nM | CCCCCC(=O)Nc1nc(-c2ccc(S(=O)(=O)N3CCCC3)cc2)cs1 |
| 762 nM | CCCCCC(=O)Nc1nc(-c2ccc(S(=O)(=O)N3CCC(C)CC3)cc2)cs1 |
